From ChEMBL document CHEMBL1143965, “N-Phenyl-N'-(2-chloroethyl)ureas (CEUs) as potential antineoplastic agents. Part 3: role of carbonyl groups in the covalent binding to the colchicine-binding site” (2008)

What was measured:
Assay type in all cases: functional
MCF7 = assay: Antiproliferative activity against human MCF7 cells after 48 hrs; conditions: MCF7, 48 h
How it was run: (§1)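 NCI-style sulforhodamine B growth assay. Cells in high-glucose DMEM with 5% iron-supplemented bovine calf serum were preincubated 24 h at 37 °C, 5% CO2. Drugs in DMSO (final <0.5%) were added at 0.1–100 µM final for 48 h. Cells were fixed with cold TCA (10% final, 60 min, 4 °C), stained with 0.1% SRB, solubilized in 20 mM Tris, and read at 585 nm against a day-0 plate. GI50 was taken; at least two runs in triplicate.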

M21 [1] = assay: Antiproliferative activity against human M21 cells after 48 hrs; conditions: M21, 48 h; how it was run: as §1
HT-29 = assay: Antiproliferative activity against human HT29 cells after 48 hrs; conditions: HT-29, 48 h; how it was run: as §1
M21 [2] = assay: (§2) Cell cycle arrest in human M21 cells by accumulation at G0/G1 phase at 1.2 uM after 24 hrs by flow cytometry
How it was run: (§3)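 Exponentially growing M21 cells were exposed to drug (DMSO vehicle, <0.5% v/v) for 24 h, then collected and fixed with ice-cold ethanol. 5×10^5 cells were stained in PBS with 50 µg/mL propidium iodide plus 40 U/mL RNase A for 30 min at room temperature. Phase distribution was measured by flow cytometry.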

M21 [3] = assay: Induction of apoptosis in human M21 cells at 1.2 uM
M21 [4] = assay: Cell cycle arrest in human M21 cells by accumulation at G0/G1 phase at 4 uM after 24 hrs by flow cytometry; how it was run: as §3
M21 [5] = assay: as §2; how it was run: as §3; remark: listed apart in the source
M21 [6] = assay: Cell cycle arrest in human M21 cells by accumulation at S phase at 4 uM after 24 hrs by flow cytometry; how it was run: as §3
M21 [7] = assay: Cell cycle arrest in human M21 cells by accumulation at S phase at 1.2 uM after 24 hrs by flow cytometry; how it was run: as §3
M21 [8] = assay: Cell cycle arrest in human M21 cells by accumulation at G2/M phase at 4 uM after 24 hrs by flow cytometry; how it was run: as §3
M21 [9] = assay: Induction of apoptosis in human M21 cells at 4 uM
M21 [10] = assay: Cell cycle arrest in human M21 cells by accumulation at S phase at 15 uM after 24 hrs by flow cytometry; how it was run: as §3
M21 [11] = assay: Induction of apoptosis in human M21 cells at 5 uM
M21 [12] = assay: Cell cycle arrest in human M21 cells by accumulation at G0/G1 phase at 15 uM after 24 hrs by flow cytometry; how it was run: as §3
M21 [13] = assay: Induction of apoptosis in human M21 cells at 15 uM
M21 [14] = assay: Cell cycle arrest in human M21 cells by accumulation at S phase at 5 uM after 24 hrs by flow cytometry; how it was run: as §3
M21 [15] = assay: Cell cycle arrest in human M21 cells by accumulation at G0/G1 phase at 5 uM after 24 hrs by flow cytometry; how it was run: as §3
M21 [16] = assay: Cell cycle arrest in human M21 cells by accumulation at G2/M phase at 15 uM after 24 hrs by flow cytometry; how it was run: as §3
M21 [17] = assay: Cell cycle arrest in human M21 cells by accumulation at G2/M phase at 5 uM after 24 hrs by flow cytometry; how it was run: as §3
M21 [18] = assay: Cell cycle arrest in human M21 cells by accumulation at G2/M phase at 3 uM after 24 hrs by flow cytometry; how it was run: as §3
M21 [19] = assay: Cell cycle arrest in human M21 cells by accumulation at G0/G1 phase at 3 uM after 24 hrs by flow cytometry; how it was run: as §3
M21 [20] = assay: Induction of apoptosis in human M21 cells at 3 uM
M21 [21] = assay: Cell cycle arrest in human M21 cells by accumulation at G0/G1 phase at 10 uM after 24 hrs by flow cytometry; how it was run: as §3
M21 [22] = assay: Induction of apoptosis in human M21 cells at 10 uM
M21 [23] = assay: Cell cycle arrest in human M21 cells by accumulation at G2/M phase at 10 uM after 24 hrs by flow cytometry; how it was run: as §3
M21 [24] = assay: Cell cycle arrest in human M21 cells by accumulation at S phase at 10 uM after 24 hrs by flow cytometry; how it was run: as §3
M21 [25] = assay: Cell cycle arrest in human M21 cells by accumulation at S phase at 3 uM after 24 hrs by flow cytometry; how it was run: as §3
M21 [26] = assay: Induction of apoptosis in human M21 cells at 21 uM
M21 [27] = assay: Induction of apoptosis in human M21 cells at 175 uM
M21 [28] = assay: Cell cycle arrest in human M21 cells by accumulation at G0/G1 phase at 175 uM after 24 hrs by flow cytometry; how it was run: as §3
M21 [29] = assay: Induction of apoptosis in human M21 cells at 7 uM
M21 [30] = assay: Cell cycle arrest in human M21 cells by accumulation at S phase at 7 uM after 24 hrs by flow cytometry; how it was run: as §3
M21 [31] = assay: Cell cycle arrest in human M21 cells by accumulation at G2/M phase at 7 uM after 24 hrs by flow cytometry; how it was run: as §3
M21 [32] = assay: Cell cycle arrest in human M21 cells by accumulation at G2/M phase at 21 uM after 24 hrs by flow cytometry; how it was run: as §3
M21 [33] = assay: Cell cycle arrest in human M21 cells by accumulation at G0/G1 phase at 7 uM after 24 hrs by flow cytometry; how it was run: as §3
M21 [34] = assay: Cell cycle arrest in human M21 cells by accumulation at S phase at 21 uM after 24 hrs by flow cytometry; how it was run: as §3
M21 [35] = assay: Cell cycle arrest in human M21 cells by accumulation at G0/G1 phase at 21 uM after 24 hrs by flow cytometry; how it was run: as §3
M21 [36] = assay: Cell cycle arrest in human M21 cells by accumulation at G2/M phase at 175 uM after 24 hrs by flow cytometry; how it was run: as §3
M21 [37] = assay: Cell cycle arrest in human M21 cells by accumulation at S phase at 175 uM after 24 hrs by flow cytometry; how it was run: as §3

Compound	GI50 (MCF7) [µM]	GI50 (HT-29) [µM]	GI50 (M21 [1]) [µM]	further results
O=C(NCCCl)Nc1cccc(CCCCCO)c1	0.48	0.16	0.27	Activity (M21 [2]): 50%; Activity (M21 [3]): 12%; Activity (M21 [4]): 6%; Activity (M21 [5]): 50%; Activity (M21 [6]): 7%; Activity (M21 [7]): 11%; Activity (M21 [8]): 53%; Activity (M21 [9]): 27%
CCOC(=O)CCCCCc1cccc(NC(=O)NCCCl)c1	22.5	19.8	17.7	–
CCOC(=O)c1cccc(NC(=O)NCCCl)c1	> 100	> 100	96.4	–
CCCCCc1cccc(NC(=O)NCCCl)c1	1.6	0.96	0.87	Activity (M21 [18]): 50%; Activity (M21 [19]): 14%; Activity (M21 [20]): 18%; Activity (M21 [21]): 6%; Activity (M21 [22]): 31%; Activity (M21 [23]): 49%; Activity (M21 [24]): 7%; Activity (M21 [25]): 11%
CCOC(=O)CCCCc1cccc(NC(=O)NCCCl)c1	8.7	8.2	11	–
CC(=O)CCCCCc1cccc(NC(=O)NCCCl)c1	3.9	0.9	2.1	Activity (M21 [10]): 18%; Activity (M21 [11]): 21%; Activity (M21 [12]): 11%; Activity (M21 [13]): 16%; Activity (M21 [14]): 18%; Activity (M21 [15]): 10%; Activity (M21 [16]): 53%; Activity (M21 [17]): 48%
COCCCCCc1cccc(NC(=O)NCCCl)c1	1.9	0.84	0.94	Activity (M21 [18]): 37%; Activity (M21 [19]): 29%; Activity (M21 [20]): 14%; Activity (M21 [21]): 7%; Activity (M21 [22]): 24%; Activity (M21 [23]): 52%; Activity (M21 [24]): 9%; Activity (M21 [25]): 14%
COC(=O)CCCCc1cccc(NC(=O)NCCCl)c1	15.1	8.1	7.3	Activity (M21 [26]): 6%; Activity (M21 [27]): 19%; Activity (M21 [28]): 18%; Activity (M21 [29]): 4%; Activity (M21 [30]): 36%; Activity (M21 [31]): 14%; Activity (M21 [32]): 20%; Activity (M21 [33]): 46%; Activity (M21 [34]): 34%; Activity (M21 [35]): 40%; Activity (M21 [36]): 62%; Activity (M21 [37]): 1%
COC(=O)CCCCCc1cccc(NC(=O)NCCCl)c1	10.2	7.2	7.1	Activity (M21 [26]): 5%; Activity (M21 [27]): 19%; Activity (M21 [28]): 8%; Activity (M21 [29]): 4%; Activity (M21 [30]): 37%; Activity (M21 [31]): 14%; Activity (M21 [32]): 15%; Activity (M21 [33]): 45%; Activity (M21 [34]): 31%; Activity (M21 [35]): 49%; Activity (M21 [36]): 72%; Activity (M21 [37]): 1%
NC(=O)CCCCCc1cccc(NC(=O)NCCCl)c1	21.8	5.7	8.9	–
COC(=O)c1cccc(NC(=O)NCCCl)c1	> 100	80.2	86.2	–

Further lines, with some results ahead:

GI50 (MCF7) [µM]	GI50 (HT-29) [µM]	Compound	GI50 (M21 [1]) [µM]	further results
11.2	3.6	NC(=O)CCCCc1cccc(NC(=O)NCCCl)c1	5.7	–
> 100	82.7	COC(=O)Cc1cccc(NC(=O)NCCCl)c1	> 100	–
> 100	> 100	CCOC(=O)Cc1cccc(NC(=O)NCCCl)c1	> 100	–
> 100	> 100	O=C(O)Cc1cccc(NC(=O)NCCCl)c1	> 100	–
2	0.6	CC(=O)CCCCc1cccc(NC(=O)NCCCl)c1	1.1	Activity (M21 [10]): 10%; Activity (M21 [11]): 11%; Activity (M21 [12]): 6%; Activity (M21 [13]): 23%; Activity (M21 [14]): 13%; Activity (M21 [15]): 44%; Activity (M21 [16]): 53%; Activity (M21 [17]): 25%
> 100	> 100	O=C(O)CCCCc1cccc(NC(=O)NCCCl)c1	> 100	–
> 100	35.9	O=C(O)CCCCCc1cccc(NC(=O)NCCCl)c1	47.5	–
> 100	> 100	NC(=O)c1cccc(NC(=O)NCCCl)c1	> 100	–
82.9	68.1	O=C(NCCCl)Nc1cccc(C(=O)O)c1	67.9	–
> 100	> 100	CC(=O)c1cccc(NC(=O)NCCCl)c1	> 100	–
> 100	> 100	NC(=O)Cc1cccc(NC(=O)NCCCl)c1	> 100	–
